From ChEMBL document CHEMBL1777718, “Synthesis and cytotoxicity of 17a-aza-D-homo-androster-17-one derivatives” (Bioorg Med Chem Lett, 2011) come the findings set out here.

Assay [1] can be described thus: Cytotoxicity against human SMMC-7404 cells assessed as reduction in optical density by MTT assay relative to control. The format is functional, cell-based. An outline of the steps:
(§1)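 MTT assay read as optical density. IC50 is the concentration that cut optical density of treated cells by 50% relative to untreated cells. Values are means of three independent determinations.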

The subject of assay [2] is HeLa. Nature of the assay: Cytotoxicity against human HeLa cells assessed as reduction in optical density by MTT assay relative to control. The format is functional, cell-based. An outline of the steps:
as §1

`C[C@]12CC[C@H](O)CC1=CC[C@@H]1[C@@H]2CC[C@]2(C)NC(=O)CC[C@@H]12`: the 50% inhibitory concentration (IC50) in assay [1] is over 200 µM; in assay [2], 65.9 µM.
Consider `C[C@]12CC/C(=N\NC(N)=S)C=C1/C(=N\NC(N)=S)C[C@@H]1[C@@H]2CC[C@]2(C)NC(=O)CC[C@@H]12`, for which the IC50 in assay [1] amounted to 80.5 µM; in assay [2], 28.8 µM.
For the compound `C[C@]12CC/C(=N/O)CC1/C(=N\O)C[C@@H]1[C@@H]2CC[C@]2(C)NC(=O)CC[C@@H]12` (stereo partly drawn), the half-maximal inhibitory concentration (IC50) in assay [1] worked out at 184 µM; in assay [2], 75.7 µM.
In the case of `CC(=O)O[C@H]1CC[C@@]2(C)C(=CC[C@@H]3[C@@H]2CC[C@]2(C)NC(=O)CC[C@@H]32)C1`, the half-inhibitory concentration (IC50) is over 200 µM in assay [1] and 37.6 µM in assay [2].
For `C[C@]12CCC(=O)C=C1C(=O)C[C@@H]1[C@@H]2CC[C@]2(C)NC(=O)CC[C@@H]12`, the concentration for half-maximal inhibition (IC50) in assay [1] is over 200 µM; in assay [2], 102 µM.
For `C[C@]12CCC(O)C=C1C(O)C[C@@H]1[C@@H]2CC[C@]2(C)NC(=O)CC[C@@H]12` (stereo partly drawn) the same measures were over 200 µM and 18.8 µM.
For `C[C@]12CC/C(=N/O)C=C1/C(=N\O)C[C@@H]1[C@@H]2CC[C@]2(C)NC(=O)CC[C@@H]12` the same measures were over 200 µM and 15.1 µM.
Regarding `C[C@]12CCC(=O)CC1C(=O)C[C@@H]1[C@@H]2CC[C@]2(C)NC(=O)CC[C@@H]12` (stereo partly drawn), the IC50 in assay [1] is 60.8 µM; in assay [2], 53.6 µM.
Take `C[C@]12CCC(O)CC1C(O)C[C@@H]1[C@@H]2CC[C@]2(C)NC(=O)CC[C@@H]12` (stereo partly drawn): the IC50 in assay [1] worked out at 124 µM; in assay [2], 14 µM.
